From article PMC9574760 (Food Chemistry: Molecular Sciences, 2022)
Ends that are not written are not given here.

Experiments:
elastase [1] = molecular target: T1, elastase (Sus scrofa, UniProt P00772); details: bovine elastin peptides; ref Liu, Su, Zhou, Zhang, Zheng, & Zhao, 2018; cited from earlier work
elastase [2] = molecular target: T1, elastase; experiment: Elastase inhibition test; format: biochemical
How it was run: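 Elastase from the commercial supply; test compound in 50 mM Tris-HCl, pH 8.0. The 1 mM substrate solution and the sample (buffer for the negative control) were mixed and A410 was read. Then 100 mU/mL elastase was added and incubated 5 min at 25℃, stopped with 2 M HCl, and A410 was read again. EGCG reference at 0.5 mg/mL; three independent experiments.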

porcine pepsin = experiment: In vitro simulated gastric digestion stability, RP-HPLC; format: in vitro ADME; details: pig, simulated gastric fluid with porcine pepsin, pH 2
How it was run: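 Test peptide was digested with […] porcine pepsin at pH 2.0 ([…] KCl-HCl) and an enzyme:substrate ratio of 1:30 (w/w). Digestion ran 2 h at 37℃, shaking at 170 rpm. Enzyme was inactivated in boiling water for 10 min and the digest centrifuged at 6000 × g for 15 min. Peptide before and after digestion was compared by C18 RP-HPLC with water/0.1 % TFA and acetonitrile/0.1 % TFA, 1.0 mL/min, 220 nm detection; triplicate.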

T1 sequence (P00772 27-266): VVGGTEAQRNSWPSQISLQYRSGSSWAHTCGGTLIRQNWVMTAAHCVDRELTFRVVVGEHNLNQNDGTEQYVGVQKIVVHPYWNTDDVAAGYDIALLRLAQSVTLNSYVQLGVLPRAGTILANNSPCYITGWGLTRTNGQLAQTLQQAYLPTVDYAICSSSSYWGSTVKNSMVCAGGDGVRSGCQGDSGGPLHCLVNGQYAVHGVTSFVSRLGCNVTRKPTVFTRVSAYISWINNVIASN

| Substance | elastase inhibitory activity (in words) (elastase [1]) | IC50 (elastase [2]) | remaining at 2 h, 1 mg/mL (porcine pepsin) |
| --- | --- | --- | --- |
| GPGGVGAL | weakly active | – | – |
| GLGPGVG | weakly active | – | – |
| FFVPF [FFVPF, Phe-Phe-Val-Pro-Phe] | – | 715 µM | 87.5 ± 1.24% |
| GLPY | most active | – | – |
